Calls of active or inactive are those of the source. The calls are words filed in the database; no cut-off is given here.
Legend:
[1] = Half life in rat at 10 mg/kg, po; type: ADME, organism-based; parameters: dose 10 mg/kg, route oral; details: in vivo
[2] = Half life in dog at 1 mg/kg, iv; type: ADME, organism-based, Canis lupus familiaris; parameters: dose 1 mg/kg, route intravenous; details: in vivo
[3] = Half life in dog at 5 mg/kg, po; type: ADME, organism-based, Canis lupus familiaris; parameters: dose 5 mg/kg, route oral; details: in vivo
[4] = Clearance in rat at 1 mg/kg, iv; type: ADME, organism-based; parameters: dose 1 mg/kg, route intravenous; details: in vivo
[5] = Clearance in dog at 1 mg/kg, iv; type: ADME, organism-based, Canis lupus familiaris; parameters: dose 1 mg/kg, route intravenous; details: in vivo
[6] = Volume of distribution in rat at 1 mg/kg, iv; type: ADME, organism-based; parameters: dose 1 mg/kg, route intravenous; details: in vivo, read-out: Vdss
[7] = Volume of distribution in dog at 1 mg/kg, iv; type: ADME, organism-based, Canis lupus familiaris; parameters: dose 1 mg/kg, route intravenous; details: in vivo, read-out: Vdss
[8] = Oral bioavailability in rat at 10 mg/kg; type: ADME, organism-based; details: in vivo
[9] = Oral bioavailability in dog at 5 mg/kg; type: ADME, organism-based, Canis lupus familiaris; details: in vivo
[10] = Ratio of drug level in brain to plasma in rat at 3 mg/kg, ip or 100 mg/kg, po; type: ADME, organism-based; details: read-out: BPR
Procedure, shortened: (§1)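 Rats given a single dose, 3 mg/kg ip or 100 mg/kg oral; drug concentrations measured in plasma and brain at timed points after dosing; brain/plasma concentration ratio calculated.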

[11] = species: Rattus norvegicus; assay: Decrease in water intake in schedule-induced polydipsia rat model; type: functional, organism-based
[12] = species: Rattus norvegicus; assay: Effect on water intake in non-SIP rat model; type: functional, organism-based
[13] = system: Rattus norvegicus; assay: Increase in GABA level in rat frontal cortex at 10 mg/kg, sc; type: functional, organism-based; parameters: dose 10 mg/kg
Procedure, shortened: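 Frontal cortex extracellular GABA, glutamate and norepinephrine measured in rats after 10 mg/kg sc; in antagonist tests, 5-HT₆ antagonist 10 mg/kg sc given before agonist; comparison with vehicle, significance P < 0.05.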

[14] = target: Beta-2 adrenergic receptor (Homo sapiens) (UniProt P07550); assay: Displacement of radio ligand from beta-2 adrenergic receptor at 100 nM
Chain of Beta-2 adrenergic receptor (Homo sapiens) (P07550 whole entry, looked up): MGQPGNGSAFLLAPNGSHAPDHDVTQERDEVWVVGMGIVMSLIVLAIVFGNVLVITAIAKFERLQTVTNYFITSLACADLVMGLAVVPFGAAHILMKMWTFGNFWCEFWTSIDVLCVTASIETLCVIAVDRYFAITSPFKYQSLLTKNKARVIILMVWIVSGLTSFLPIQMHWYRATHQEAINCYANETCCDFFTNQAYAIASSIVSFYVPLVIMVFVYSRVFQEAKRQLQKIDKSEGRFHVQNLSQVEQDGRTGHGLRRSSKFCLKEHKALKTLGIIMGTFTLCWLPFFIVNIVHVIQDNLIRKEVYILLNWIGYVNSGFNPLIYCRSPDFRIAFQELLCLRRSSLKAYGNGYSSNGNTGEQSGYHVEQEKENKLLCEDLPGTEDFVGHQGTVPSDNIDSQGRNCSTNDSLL

[15] = Drug level in Sprague-Dawley rat brain at 3 mg/kg, ip after 2 hrs; type: ADME, organism-based; parameters: dose 3 mg/kg, route intraperitoneal; details: read-out: Drug uptake
Procedure, shortened: (§2)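 Rats given a single 3 mg/kg ip or 100 mg/kg oral dose; plasma and brain concentrations measured over time to assess brain/plasma ratio.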

[16] = Drug level in Sprague-Dawley rat brain at 3 mg/kg, ip after 4 hrs; type: ADME, organism-based; parameters: dose 3 mg/kg, route intraperitoneal; details: read-out: Drug uptake; procedure, shortened: as §2
[17] = Ratio of drug level in brain to plasma in Sprague-Dawley rat at 3 mg/kg, ip after 0.25 hr; type: ADME, organism-based; parameters: dose 3 mg/kg, route intraperitoneal; details: read-out: BPR; procedure, shortened: as §1
[18] = Ratio of drug level in brain to plasma in Sprague-Dawley rat at 3 mg/kg, ip after 0.5 hr; type: ADME, organism-based; parameters: dose 3 mg/kg, route intraperitoneal; details: read-out: BPR; procedure, shortened: as §1
[19] = Ratio of drug level in brain to plasma in Sprague-Dawley rat at 3 mg/kg, ip after 1 hr; type: ADME, organism-based; parameters: dose 3 mg/kg, route intraperitoneal; details: read-out: BPR; procedure, shortened: as §1
[20] = Ratio of drug level in brain to plasma in Sprague-Dawley rat at 3 mg/kg, ip after 2 hrs; type: ADME, organism-based; parameters: dose 3 mg/kg, route intraperitoneal; details: read-out: BPR; procedure, shortened: as §1
[21] = Ratio of drug level in brain to plasma in Sprague-Dawley rat at 3 mg/kg, ip after 4 hrs; type: ADME, organism-based; parameters: dose 3 mg/kg, route intraperitoneal; details: read-out: BPR; procedure, shortened: as §1
[22] = Drug level in Sprague-Dawley rat plasma at 100 mg/kg, po after 0.25 hr; type: ADME, organism-based; parameters: dose 100 mg/kg, route oral; procedure, shortened: as §2
[23] = Drug level in Sprague-Dawley rat plasma at 100 mg/kg, po after 0.5 hr; type: ADME, organism-based; parameters: dose 100 mg/kg, route oral; procedure, shortened: as §2
[24] = Drug level in Sprague-Dawley rat plasma at 100 mg/kg, po after 1 hr; type: ADME, organism-based; parameters: dose 100 mg/kg, route oral; procedure, shortened: as §2
[25] = Drug level in Sprague-Dawley rat plasma at 100 mg/kg, po after 2 hrs; type: ADME, organism-based; parameters: dose 100 mg/kg, route oral; procedure, shortened: as §2
[26] = Drug level in Sprague-Dawley rat plasma at 100 mg/kg, po after 4 hrs; type: ADME, organism-based; parameters: dose 100 mg/kg, route oral; procedure, shortened: as §2
[27] = Drug level in Sprague-Dawley rat brain at 100 mg/kg, po after 0.25 hr; type: ADME, organism-based; parameters: dose 100 mg/kg, route oral; details: read-out: Drug uptake; procedure, shortened: as §2
[28] = Drug level in Sprague-Dawley rat brain at 100 mg/kg, po after 0.5 hr; type: ADME, organism-based; parameters: dose 100 mg/kg, route oral; details: read-out: Drug uptake; procedure, shortened: as §2
[29] = Drug level in Sprague-Dawley rat brain at 100 mg/kg, po after 1 hr; type: ADME, organism-based; parameters: dose 100 mg/kg, route oral; details: read-out: Drug uptake; procedure, shortened: as §2
[30] = Drug level in Sprague-Dawley rat brain at 100 mg/kg, po after 2 hrs; type: ADME, organism-based; parameters: dose 100 mg/kg, route oral; details: read-out: Drug uptake; procedure, shortened: as §2
[31] = Drug level in Sprague-Dawley rat brain at 100 mg/kg, po after 4 hrs; type: ADME, organism-based; parameters: dose 100 mg/kg, route oral; details: read-out: Drug uptake; procedure, shortened: as §2
[32] = Ratio of drug level in brain to plasma in Sprague-Dawley rat at 100 mg/kg, po after 0.25 hr; type: ADME, organism-based; parameters: dose 100 mg/kg, route oral; details: read-out: BPR; procedure, shortened: as §1
[33] = Ratio of drug level in brain to plasma in Sprague-Dawley rat at 100 mg/kg, po after 0.5 hr; type: ADME, organism-based; parameters: dose 100 mg/kg, route oral; details: read-out: BPR; procedure, shortened: as §1
[34] = Ratio of drug level in brain to plasma in Sprague-Dawley rat at 100 mg/kg, po after 1 hr; type: ADME, organism-based; parameters: dose 100 mg/kg, route oral; details: read-out: BPR; procedure, shortened: as §1
[35] = Ratio of drug level in brain to plasma in Sprague-Dawley rat at 100 mg/kg, po after 2 hrs; type: ADME, organism-based; parameters: dose 100 mg/kg, route oral; details: read-out: BPR; procedure, shortened: as §1
[36] = Ratio of drug level in brain to plasma in Sprague-Dawley rat at 100 mg/kg, po after 4 hrs; type: ADME, organism-based; parameters: dose 100 mg/kg, route oral; details: read-out: BPR; procedure, shortened: as §1

`NCCc1cn(S(=O)(=O)c2c(Cl)nc3sccn23)c2ccccc12` gave a half-life [1] of 3.1 h, a half-life [2] of 2.9 h and a half-life [3] of 6.6 h. It also gave a clearance [4] of 123 mL/min/kg, a clearance [5] of 30 mL/min/kg and a Vd [6] of 24 L/kg. It also gave a Vd [7] of 7.9 L/kg, a bioavailability [8] of 23% and a bioavailability [9] of 55%. For the same molecule, the Kp [10] was 0.1, the Activity [11] was “Dose-dependent effect” and the Activity [12] was “inactive”. For the same molecule, the Activity [13] was “Active”, the Activity [14] was < 50% and the concentration at 2 h [15] was 1.1 ng/mL. It also gave a concentration at 4 h [16] of 6 ng/mL, a Kp at 0.25 h [17] of 0.09 and a Kp at 0.5 h [18] of 0.17. The Kp at 1 h [19] was 0.68, the Kp at 2 h [20] was 0.33 and the Kp at 4 h [21] was 1.39. The concentration at 0.25 h [22] was 120 ng/mL, the concentration at 0.5 h [23] was 356 ng/mL and the concentration at 1 h [24] was 312 ng/mL. The concentration at 2 h [25] was 239 ng/mL, the concentration at 4 h [26] was 372 ng/mL and the concentration at 0.25 h [27] was 12.5 ng/mL. The concentration at 0.5 h [28] was 194 ng/mL, the concentration at 1 h [29] was 45.1 ng/mL and the concentration at 2 h [30] was 59.6 ng/mL. The concentration at 4 h [31] was 98 ng/mL, the Kp at 0.25 h [32] was 0.1 and the Kp at 0.5 h [33] was 0.55. The Kp at 1 h [34] was 0.14, the Kp at 2 h [35] was 0.25 and the Kp at 4 h [36] was 0.26.
